Results reported in ChEMBL document CHEMBL1155264, “Synthesis of substituted-phenyl-1,2,4-triazol-3-thione analogues with modified D-glucopyranosyl residues and their antiproliferative activities” (Eur J Med Chem, 2009).

Legend:
Bel-7402 = experiment: Antiproliferative activity against human Bel7402 cells after 24 hrs by MTT assay; type: functional, cell-based; details: Bel-7402, 24 h
Outline: (§1)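 Cells plated at 1 × 10⁴ per well and cultured 24 h at 37 °C, 5% CO₂. Medium then replaced with fresh medium containing compound at varying concentrations, five wells per concentration, and incubated 24 h. MTT (5 mg/mL in phosphate buffer pH 7.4) added for 4 h at 37 °C. Absorbance read at 570 nm, blanked on cell-free medium. IC50 is 50% growth inhibition versus untreated control; mean ± SD, n = 3.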

MCF7 = experiment: Antiproliferative activity against human MCF7 cells after 24 hrs by MTT assay; type: functional, cell-based; details: MCF7, 24 h; outline: as §1

SMILES	IC50 (Bel-7402) [µM]	IC50 (MCF7) [µM]
S=c1[nH]nc(-c2ccccc2)n1/N=C/c1ccccc1	22.5	31.8
COc1cc(/C=N/n2c(-c3ccccc3)n[nH]c2=S)ccc1O	19.6	26.3
Oc1ccc(/C=N/n2c(-c3ccccc3)n[nH]c2=S)cc1	25.2	29.9
CC(=O)OC[C@H]1O[C@@H](n2nc(-c3ccccc3)n(/N=C/c3ccccc3)c2=S)[C@H](OC(C)=O)[C@@H](OC(C)=O)[C@@H]1OC(C)=O	10.7	18
S=c1[nH]nc(-c2ccccc2)n1/N=C/c1ccc(Cl)cc1	24	30.5
O=c1[nH]cc(F)c(=O)[nH]1 [FLUOROURACIL]	4.7	4.3
